An excerpt weighted towards active compounds, which were near 1.1% of everything screened.
CAL PDZ FP-1 – CAL PDZ peptide-binding inhibitors, primary screen, biochemical, fluorescence polarization, Cer-tagged CAL PDZ, HTS; Golgi-associated PDZ and coiled-coil motif-containing protein (Homo sapiens), Q9HD26; purified CAL PDZ, TMR-peptide fluorescence polarization, 1 h; actives 0.02% (n = 330,000); AID 504414, 2011; inhibition, % at 20 µM;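 active = highest replicate inhibition of at least 40%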;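 note: plate controls were DMSO neutral control wells for no effect and unlabeled competitor peptide control wells for full effect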
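Test system: tagged CAL PDZ domain / Buffer or medium: sodium phosphate/NaCl buffer pH 7.4 with TCEP, IgG, Thesit / Reagent: TMR-labelled reporter peptide T*-PRC34 bound in PDZ groove / Compound dosing: single point, 20 µM / Schedule: 1 h incubation at room temperature before polarization reading / Technique: fluorescence polarization (mP) / Benchmarks: unlabelled peptide, DMSO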
Keap1 Nrf2 FP – Keap1-Nrf2 protein-protein interaction inhibitors, primary screen, biochemical, fluorescence polarization, single point; Kelch-like ECH-associated protein 1 (Homo sapiens), Q14145; actives 0.15% (n = 340,000); inhibition, % at 9.4 µM; Keap1 Kelch-Nrf2 peptide fluorescence polarization, 1536-well; in the data active = inhibition above about 12%;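 note: human Keap1 Kelch domain with fluorescein labeled Nrf2 9mer peptide probe; 0% = neutral control wells and 100% = peptide positive control; higher means more block of Keap1 binding to Nrf2 peptide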
Target sequence (Q14145 whole entry, looked up, the tested form may be a part): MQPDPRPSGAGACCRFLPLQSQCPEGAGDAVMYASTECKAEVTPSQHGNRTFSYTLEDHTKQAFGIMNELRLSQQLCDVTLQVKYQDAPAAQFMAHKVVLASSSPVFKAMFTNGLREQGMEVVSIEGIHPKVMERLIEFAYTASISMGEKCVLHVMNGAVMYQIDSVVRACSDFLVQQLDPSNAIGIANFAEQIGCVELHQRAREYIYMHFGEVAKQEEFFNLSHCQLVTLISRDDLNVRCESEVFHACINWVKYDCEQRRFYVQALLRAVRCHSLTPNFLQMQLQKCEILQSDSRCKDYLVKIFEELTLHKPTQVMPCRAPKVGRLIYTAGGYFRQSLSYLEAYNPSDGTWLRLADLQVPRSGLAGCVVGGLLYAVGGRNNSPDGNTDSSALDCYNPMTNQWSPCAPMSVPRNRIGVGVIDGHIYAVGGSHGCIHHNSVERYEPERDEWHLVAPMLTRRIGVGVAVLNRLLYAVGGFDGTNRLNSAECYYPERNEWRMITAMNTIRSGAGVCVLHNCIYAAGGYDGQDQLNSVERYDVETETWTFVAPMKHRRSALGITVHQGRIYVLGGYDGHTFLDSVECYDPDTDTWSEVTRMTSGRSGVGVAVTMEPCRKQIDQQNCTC
LANA DNA inh – inhibitors of KSHV C-LANA binding to DNA, primary screen, biochemical, fluorescence polarization, FAM-LBS DNA, MBP-C-LANA, single point. Kaposi's sarcoma herpesvirus LANA C-terminal domain (residues 932-1162) DNA binding. AID 504423, 2011. inhibition, % at 9 µM. actives 0.078% (n = 340,000);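 active = highest replicate inhibition at or above 60% at 9 µM, even if other replicates fall short; inactive = all replicates below 60% inhibition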;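 note: 0% = neutral control wells and 100% = 4 µM acridine orange control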
CAL PDZ FP-2 – untagged CAL PDZ binding inhibitors, primary screen, biochemical, fluorescence polarization, HTS; Golgi-associated PDZ and coiled-coil motif-containing protein (Homo sapiens), Q9HD26; actives 0.92% (n = 300,000); inhibition, % at 24.9 µM; purified CAL PDZ, TMR-peptide fluorescence polarization, 1 h; AID 602252, 2012;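 active = mean inhibition of at least 30% with at least half of replicates also reaching 30%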;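 note: 0% = DMSO neutral control and 100% = excess unlabeled competitor peptide PRC23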
miR-122 sensor – miR-122 Renilla sensor signal increase in Huh7, primary screen, miR-122 inhibitor project, cell-based, single point, plate reader; activation (reporter increase), % at 12.5 µM; actives 0.3% (n = 340,000); Huh7 miR-122 Renilla luciferase sensor, 48 h; neutral wells = 0, positive control = 100; AID 602342, 2012;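 active = mean replicate activation score at least 90 and every replicate individually at or above 90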;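 note: higher luciferase means less miR-122 activity so hits act as miR-122 inhibitors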
* hit, by the source's call; ? = inconclusive; . = not tested or not shown; ! = not active in a repeat; [ ] = another dose, or the depositor's remark.

SMILES | CAL PDZ FP-1 | Keap1 Nrf2 FP | LANA DNA inh | CAL PDZ FP-2 | miR-122 sensor
C[C@@H]1CN([C@@H](C)CO)C(=O)c2cc(C3=CCCCC3)cnc2O[C@H]1CN(C)S(C)(=O)=O | . | . | . | . | -6.4[16.7 µM]
CC(C)NC(=O)NS(=O)(=O)c1cnccc1NC1CC2CCC1C2 (configuration not stated) | 0.3 | 3.9 | 1.7 | 69.3* | 3.8
CC(C)CNc1nc(N)c([N+](=O)[O-])c(NCC2CCCO2)n1 (configuration not stated) | 0.2 | -5.9 | 1.8 | 6.7 | -5.9
CCCN(CC(=O)Nc1ccccc1C)C(=O)COc1c(C)cccc1C | 0.0 | 3.8 | -1.1 | 44.7* | 1.6
Cc1ccc(-c2n[nH]c(=O)c3ccccc23)cc1S(=O)(=O)NCCN1CCOCC1 | . | -1.5 | -0.7 | 42.3* | ?
CSc1ccc(S(=O)(=O)NCc2ccc(Cl)cc2Cl)cc1 | -1.1 | 4.5 | -0.2 | . | 38.7
CC(C)(C)OC(=O)N1CCC(NC(=O)c2[nH]cnc2C(=O)Nc2cccc(Cl)c2)CC1 | 0.2 | -1.2 | 2.0 | 45.3* | -7.6
Cc1ccc(-c2cc(-c3c(C)nn(C)c(=O)c3N)[nH]n2)cc1 | 0.2 | 1.6 | -0.3 | 41.5* | -7.2
CNC(=O)N(O)C1N(C)C(=O)N(CC(=O)OC)C1(C)C (configuration not stated) | -1.1 | -3.5 | -0.9 | 0.4 | 5.7
Cc1nnc2sc(SCC(=O)Nc3cccc(Cl)c3)nn2c1=O | 12.3 | 2.3 | -1.4 | 99.5* | .
O=C(Nc1ccncc1)c1cccc2ccccc12 | 0.1 | 0.8 | 0.5 | -4.4 | -17.6
CCCNC(=O)C[C@H]1CC[C@@H]2[C@H](COc3ccc(NC(=O)c4ccc(Cl)cc4)cc3C(=O)N2C)O1 | . | . | . | . | 2.0[16.7 µM]
O=C(NNS(=O)(=O)c1cccc(Cl)c1Cl)c1cccc(S(=O)(=O)N2CCOCC2)c1 | -2.4 | 2.8 | -0.8 | 1.3 | 20.3
O=C(Nc1ccc2ccccc2c1)c1cccc2ccccc12 | -0.4 | 3.6 | 0.4 | 69.9* | 0.0
Cc1ccc(N2CC(C(=O)Nc3nccs3)CC2=O)cc1Cl (configuration not stated) | -3.1 | -4.7 | -1.8 | . | 95.9*
OCC1CCCCN1C(=S)NCc1ccco1 (configuration not stated) | 0.1 | -2.4 | -1.8 | 64.3* | .
CCOC(=O)N1CC=C2C(C#N)=C(N)C(C#N)(C#N)[C@H](c3ccsc3)[C@H]2C1 | . | -11.0 | 6.0 | -5.6 | -2.6
COc1cccc(S(=O)(=O)Nc2ccc(C(O)(C(F)(F)F)C(F)(F)F)cc2)c1 | . | . | . | . | 129.0*
COc1ccc(NC(C)=O)cc1NC(=O)c1ccc(Cl)cc1 | 0.0 | -3.1 | -0.1 | 0.1 | -2.3
CC(=O)c1ccc(S(=O)(=O)Nc2ccc(Cl)c(S(=O)(=O)N3CCCC3)c2)cc1 | -0.3 | -0.6 | 1.0 | 63.1* | .
O=C(Nc1ccc(Cl)cc1)c1ccc(Br)cc1F | -0.7 | -4.8 | 0.7 | -8.6 | .
Cc1ccc(-c2nnc(SCC(=O)N3c4ccccc4NC(=O)C3(C)C)n2N)cc1 | -0.8 | 0.4 | -0.3 | 2.5 | 1.9
O=C(COC(=O)Cc1c(F)cccc1Cl)NC(=O)c1ccccc1 | -2.1 | -6.1 | 0.5 | 49.7* | 1.3
COc1ccc(-c2cc(C(=O)NCc3ccco3)c3ccccc3n2)cc1OC | -0.7 | 0.1 | 0.3 | 68.6* | 0.1
COc1ccc(S(=O)(=O)Nc2ccc(N3CCOCC3)cc2)cc1 | 0.8 | -1.3 | -0.1 | . | 0.7
CN1CC(c2ccccc2Cl)C2(COc3ccccc3C2=O)C12C(=O)Nc1ccccc12 (configuration not stated) | -1.0 | -2.9 | -0.3 | 1.3 | 116.5*
C[C@@H]1CN([C@@H](C)CO)S(=O)(=O)c2ccc(C3=CCCC3)cc2O[C@H]1CN(C)C(=O)C1CCCCC1 | . | . | . | . | 16.0[16.7 µM]
C[C@H](CO)N1C[C@H](C)[C@H](CN(C)S(=O)(=O)c2ccc(F)cc2)OCCCC[C@H](C)Oc2ccc(NS(=O)(=O)c3cccs3)cc2C1=O | . | . | . | . | -0.8[16.7 µM]
